The values that follow come from ChEMBL document CHEMBL1122612, “7-(Ethoxycarbonyl)-6,8-dimethyl-2-phenyl-1(2H)-phthalazinone derivatives: synthesis and inhibitory effects on platelet aggregation” (J Med Chem, 1984).

Usually IC50 stands for the concentration that gives 50% inhibition. Low values mean greater potency in that assay, high ones weaker potency in that assay.

Where only a bound is given, the exact number is not on record here.

System in the first assay: not listed separately
Description: Inhibition of human platelet cAMP Phosphodiesterase. The format is functional.
Conditions: not given
The method in brief: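 Low-Km cAMP phosphodiesterase from human platelets, prepared and assayed per an earlier method. Result expressed as IC50, the μM concentration inhibiting enzyme activity by 50%.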
In turn, `CCOC(=O)c1c(C)cc2cnn(-c3ccccc3)c(=O)c2c1C` returned an IC50 of 10 µM.
Same read-out and setting: under `CCOC(=O)c1c(C)cc2cnn(-c3ccccc3Cl)c(=O)c2c1C` stands 34 µM; under `COc1ccc(Cc2nccc3cc(OC)c(OC)cc23)cc1OC` [PAPAVERINE], 0.55 µM.

The species entered for another assay is Oryctolagus cuniculus. Description: Inhibition of arachidonic acid induced platelet aggregation in rabbit platelet rich plasma, range 25-50. The note with it: read-out: ED50 (the source's name). In kind it is functional. In a few lines: (§1)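 Rabbit blood drawn from the carotid artery (pentobarbital anaesthesia, 35 mg/kg iv) into 3.8% sodium citrate (1/10 volume). PRP obtained by spinning at 150g for 15 min; 3.5-4.5 × 10^5 platelets/μL. Compound in Me2SO (≤0.5% final) preincubated 3 min at 37 °C with 1200 rpm stirring. Aggregation then started with 137 μM AA (final) and read turbidimetrically. Inhibition = maximum deflection relative to vehicle; ED50 range from three experiments.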
For `CCOC(=O)c1c(C)cc2cnn(-c3ccc(C)cc3)c(=O)c2c1C`, the EC50 came to 25 µM.
On the same count and under the same terms, under `CCOC(=O)c1c(C)cc2cnn(-c3ccc(O)cc3)c(=O)c2c1C` stands 25 µM.

Another assay is filed under the species Oryctolagus cuniculus. Description: Inhibition of arachidonic acid induced platelet aggregation in rabbit platelet rich plasma, range 50-100. The format is functional. Conditions: read-out: ED50 (the source's name). In a few lines: as §1
`CCOC(=O)c1c(C)cc2cnn(-c3cccc(C)c3)c(=O)c2c1C`: the EC50 is 50 µM.

A further assay is filed under the species Oryctolagus cuniculus. As to the kind of experiment: Inhibition of arachidonic acid induced platelet aggregation in rabbit platelet rich plasma, range 2-5. The format is functional. Conditions: read-out: ED50 (the source's name). The method in brief: as §1
With `CCOC(=O)c1c(C)cc2cnn(-c3ccccc3)c(=O)c2c1C`, the EC50 was 2 µM.
Still for that read-out and setting: under `CCOC(=O)c1c(C)cc2cnn(-c3ccccc3Cl)c(=O)c2c1C` stands 2 µM; under `CCOC(=O)c1c(C)cc2cnn(-c3ccccc3F)c(=O)c2c1C`, 2 µM; under `CCOC(=O)c1c(C)cc2cnn(-c3ccc(N)cc3)c(=O)c2c1C`, 2 µM.

The species named for the next assay is Oryctolagus cuniculus. As to the kind of experiment: Inhibition of arachidonic acid induced platelet aggregation in rabbit platelet rich plasma. The format is functional. Conditions: read-out: ED50 (the source's name). The method in brief: as §1
In the case of `CCOC(=O)c1ccc(-n2ncc3cc(C)c(C(=O)OCC)c(C)c3c2=O)cc1`, the EC50 was not below 50 µM.
On to `CCOC(=O)c1c(C)cc2cnn(-c3ccc(F)cc3)c(=O)c2c1C`, for which the EC50 is not below 50 µM.
Take `CCOC(=O)c1c(C)cc2cnn(-c3ccc(NC(C)=O)cc3)c(=O)c2c1C`: the EC50 was not below 50 µM.
Same read-out and setting: under `CCOC(=O)c1c(C)cc2cnn(-c3cccc(OC)c3)c(=O)c2c1C` stands not below 50 µM; under `COc1ccc(-n2ncc3cc(OC)c(OC)cc3c2=O)cc1OC`, not below 100 µM.
`CCOC(=O)c1c(C)cc2cnn(-c3ccc(S(C)(=O)=O)cc3)c(=O)c2c1C`: the EC50 was not below 50 µM.
As for `COc1cc2cnn(-c3ccccc3Cl)c(=O)c2cc1OC`, the EC50 was not below 100 µM.
Still for that read-out and setting: next, `CCOC(=O)c1c(C)cc2cnn(-c3ccc(OC)c(OC)c3)c(=O)c2c1C`: not below 50 µM; `CCOC(=O)c1c(C)cc2cnn(-c3ccc(C)c(Cl)c3)c(=O)c2c1C`: not below 50 µM.
As for `CCOC(=O)c1c(C)cc2cnn(-c3ccc([N+](=O)[O-])cc3)c(=O)c2c1C`, the EC50 was not below 50 µM.
The same measure, in the same setting: under `CCOC(=O)c1c(C)cc2cnn(-c3ccc(C(=O)O)cc3)c(=O)c2c1C` stands not below 50 µM.
The same measure, in the same setting: under `COc1ccc(-n2ncc3cc(OC)c(OC)cc3c2=O)cc1` stands not below 100 µM.
On the same count and under the same terms, under `COc1cc2cnn(-c3ccccc3)c(=O)c2cc1OC` stands not below 100 µM.

The species entered for another assay is Oryctolagus cuniculus. As to the kind of experiment: Inhibition of arachidonic acid induced platelet aggregation in rabbit platelet rich plasma, range 5-10. Conditions: read-out: ED50 (the source's name). The format is functional. In a few lines: as §1
For the molecule `CCOC(=O)c1c(C)cc2cnn(-c3ccc(OC)cc3)c(=O)c2c1C`, the EC50 was found to be 5 µM.
As for `CCOC(=O)c1c(C)cc2cnn(-c3ccccc3C)c(=O)c2c1C`, the EC50 was determined as 5 µM.
